This note sets out measurements from ChEMBL document CHEMBL1142695, “Discovery of functionally selective 7,8,9,10-tetrahydro-7,10-ethano-1,2,4-triazolo[3,4-a]phthalazines as GABA A receptor agonists at the alpha3 subunit” (J Med Chem, 2005).

Holding throughout (format): cell-based
The target of assay [1] is T1, GABA-A receptor; alpha-2/beta-3/gamma-2 (Homo sapiens, UniProt P18507+P28472+P47869).
T1 sequence (P18507 whole entry): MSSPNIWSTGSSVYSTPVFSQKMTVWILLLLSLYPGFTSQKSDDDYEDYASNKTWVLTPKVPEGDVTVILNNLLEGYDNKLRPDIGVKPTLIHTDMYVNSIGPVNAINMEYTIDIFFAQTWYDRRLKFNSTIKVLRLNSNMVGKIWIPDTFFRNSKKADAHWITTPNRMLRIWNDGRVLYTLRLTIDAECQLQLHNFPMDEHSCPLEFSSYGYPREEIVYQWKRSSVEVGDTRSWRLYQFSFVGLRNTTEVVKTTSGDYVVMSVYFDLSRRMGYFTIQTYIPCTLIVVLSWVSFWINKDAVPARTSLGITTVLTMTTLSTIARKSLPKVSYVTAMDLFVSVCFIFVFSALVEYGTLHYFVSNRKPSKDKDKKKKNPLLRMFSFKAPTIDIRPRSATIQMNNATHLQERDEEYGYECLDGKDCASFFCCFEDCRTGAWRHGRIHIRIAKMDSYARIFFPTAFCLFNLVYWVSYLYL
T1 sequence (P28472 whole entry): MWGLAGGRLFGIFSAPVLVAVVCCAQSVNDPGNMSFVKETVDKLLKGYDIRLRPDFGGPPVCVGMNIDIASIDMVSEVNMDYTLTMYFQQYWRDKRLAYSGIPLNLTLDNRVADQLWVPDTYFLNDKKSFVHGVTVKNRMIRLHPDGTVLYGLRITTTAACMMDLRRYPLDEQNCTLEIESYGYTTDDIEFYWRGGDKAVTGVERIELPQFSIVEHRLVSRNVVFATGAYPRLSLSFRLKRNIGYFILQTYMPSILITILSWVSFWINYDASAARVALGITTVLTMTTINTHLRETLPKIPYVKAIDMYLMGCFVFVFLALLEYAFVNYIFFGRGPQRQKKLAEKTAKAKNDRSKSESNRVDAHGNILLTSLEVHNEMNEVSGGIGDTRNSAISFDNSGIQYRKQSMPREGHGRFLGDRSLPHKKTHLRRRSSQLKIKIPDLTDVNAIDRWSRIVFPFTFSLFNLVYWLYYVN
T1 sequence (P47869 whole entry): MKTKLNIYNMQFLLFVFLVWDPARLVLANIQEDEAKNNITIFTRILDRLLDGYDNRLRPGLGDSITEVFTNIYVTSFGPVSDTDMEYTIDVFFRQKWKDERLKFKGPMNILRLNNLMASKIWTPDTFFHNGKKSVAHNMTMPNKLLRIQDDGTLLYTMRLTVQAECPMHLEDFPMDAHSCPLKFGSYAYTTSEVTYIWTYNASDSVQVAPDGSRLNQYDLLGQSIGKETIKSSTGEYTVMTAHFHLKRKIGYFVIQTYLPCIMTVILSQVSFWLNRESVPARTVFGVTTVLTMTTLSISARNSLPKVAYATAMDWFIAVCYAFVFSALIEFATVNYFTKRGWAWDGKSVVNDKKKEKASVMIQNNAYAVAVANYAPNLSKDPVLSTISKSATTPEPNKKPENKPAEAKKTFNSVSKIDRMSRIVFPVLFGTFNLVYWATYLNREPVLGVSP
The assay can be described thus: Inhibition of [3H]Ro-151788 binding to recombinant human gamma-aminobutyric acid A receptor alpha-2-beta-3-gamma-2 subtype expressed in L (tk-) cells.

The target of assay [2] is T2, GABA-A receptor; alpha-1/beta-3/gamma-2 (Homo sapiens, UniProt P14867+P18507+P28472).
T2 sequence (P14867 whole entry): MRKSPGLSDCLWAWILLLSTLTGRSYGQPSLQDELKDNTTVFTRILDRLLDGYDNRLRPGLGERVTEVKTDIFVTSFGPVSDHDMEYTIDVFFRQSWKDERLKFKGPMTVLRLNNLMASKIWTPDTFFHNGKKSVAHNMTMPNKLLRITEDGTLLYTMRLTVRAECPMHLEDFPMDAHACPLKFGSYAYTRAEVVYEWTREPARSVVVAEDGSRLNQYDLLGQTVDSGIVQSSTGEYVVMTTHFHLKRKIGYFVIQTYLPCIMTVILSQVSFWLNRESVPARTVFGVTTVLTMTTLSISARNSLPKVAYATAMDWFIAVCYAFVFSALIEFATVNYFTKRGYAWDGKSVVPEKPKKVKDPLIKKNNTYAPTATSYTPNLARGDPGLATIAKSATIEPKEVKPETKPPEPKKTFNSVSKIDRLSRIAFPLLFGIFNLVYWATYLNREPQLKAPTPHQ
T2 sequence (P18507 whole entry): T1 sequence (P18507 whole entry)
T2 sequence (P28472 whole entry): T1 sequence (P28472 whole entry)
Kind of assay: Inhibition of [3H]Ro-151788 binding to recombinant human gamma-aminobutyric-acid A receptor alpha-1-beta-3-gamma-2 subtype expressed in L (tk-) cells.

Assay [3] addresses T3, GABA-A receptor; alpha-3/beta-3/gamma-2 (Homo sapiens, UniProt P18507+P28472+P34903).
T3 sequence (P18507 whole entry): T1 sequence (P18507 whole entry)
T3 sequence (P28472 whole entry): T1 sequence (P28472 whole entry)
T3 sequence (P34903 whole entry): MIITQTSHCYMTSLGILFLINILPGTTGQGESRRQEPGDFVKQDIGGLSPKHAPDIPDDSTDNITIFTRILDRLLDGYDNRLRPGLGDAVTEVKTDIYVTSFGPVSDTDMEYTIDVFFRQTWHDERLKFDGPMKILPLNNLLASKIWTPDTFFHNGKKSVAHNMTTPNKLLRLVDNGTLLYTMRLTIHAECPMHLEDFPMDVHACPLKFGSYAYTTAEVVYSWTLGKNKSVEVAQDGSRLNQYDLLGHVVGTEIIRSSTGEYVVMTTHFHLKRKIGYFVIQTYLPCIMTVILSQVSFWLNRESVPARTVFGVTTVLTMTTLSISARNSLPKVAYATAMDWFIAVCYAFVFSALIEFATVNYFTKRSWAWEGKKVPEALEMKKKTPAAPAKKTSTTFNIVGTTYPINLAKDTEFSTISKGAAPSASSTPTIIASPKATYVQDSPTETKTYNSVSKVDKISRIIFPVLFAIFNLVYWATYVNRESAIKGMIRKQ
Kind of assay: Inhibition of [3H]Ro-151788 binding to recombinant human gamma-aminobutyric-acid A receptor alpha-3-beta-3-gamma-2 subtype expressed in L (tk-) cells.

For assay [4], the target named is GABA-A receptor; alpha-3/beta-3/gamma-2 (Homo sapiens) (UniProt P18507+P28472+P34903). Kind of assay: Efficacy was measured as modulation of the current in response to GABA at hGABA alpha-3-beta-3-gamma-2 receptor expressed in Xenopus oocytes. The conditions noted are these: Oocyte. A digest of the protocol: (§1)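 Two-electrode voltage clamp on Xenopus oocytes expressing each receptor combination. […] Value is percent increase or decrease of the EC20 GABA current.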

The target of assay [5] is GABA-A receptor; alpha-1/beta-3/gamma-2 (Homo sapiens) (UniProt P14867+P18507+P28472). The assay can be described thus: Efficacy was measured as modulation of the current in response to GABA at hGABA alpha-1-beta-3-gamma-2 receptor expressed in Xenopus oocytes. The conditions noted are these: Oocyte. A digest of the protocol:
as §1

Assay [6] has as its target T4, GABA-A receptor; alpha-5/beta-3/gamma-2 (Homo sapiens, UniProt P18507+P28472+P31644).
T4 sequence (P18507 whole entry): T1 sequence (P18507 whole entry)
T4 sequence (P28472 whole entry): T1 sequence (P28472 whole entry)
T4 sequence (P31644 whole entry): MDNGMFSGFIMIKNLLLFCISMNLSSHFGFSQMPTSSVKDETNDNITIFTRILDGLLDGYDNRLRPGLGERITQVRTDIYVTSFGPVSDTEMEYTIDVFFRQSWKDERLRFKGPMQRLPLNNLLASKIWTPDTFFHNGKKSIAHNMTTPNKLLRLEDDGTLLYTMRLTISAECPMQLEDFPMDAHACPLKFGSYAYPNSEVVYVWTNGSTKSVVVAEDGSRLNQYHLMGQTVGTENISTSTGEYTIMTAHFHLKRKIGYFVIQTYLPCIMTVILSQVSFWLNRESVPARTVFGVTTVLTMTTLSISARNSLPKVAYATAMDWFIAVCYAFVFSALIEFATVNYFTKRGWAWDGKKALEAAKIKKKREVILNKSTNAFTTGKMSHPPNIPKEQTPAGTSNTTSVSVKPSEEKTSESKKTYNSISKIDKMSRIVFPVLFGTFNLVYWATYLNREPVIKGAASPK
Kind of assay: Inhibition of [3H]Ro-151788 binding to recombinant human gamma-aminobutyric-acid A receptor alpha-5-beta-3-gamma-2 subtype expressed in L (tk-) cells.

In the case of `CCOc1cccnc1COc1nn2c(-c3ccccc3)nnc2c2c1C1CCC2CC1`, the inhibition constant (Ki) in assay [1] is 2.8 nM; in assay [2], 3.9 nM; in assay [3], 1.1 nM; in assay [6], 0.36 nM. Moreover, the Efficacy in assay [4] came to 46%; in assay [5] it was 66%.

Consider `Cc1cccnc1COc1nn2c(-c3ccccc3)nnc2c2c1C1CCC2CC1`, for which the Ki in assay [1] stood at 2 nM; in assay [2], 9.8 nM; in assay [3], 2.1 nM; in assay [6], 0.46 nM. Moreover, the values for the Efficacy in assay [4] and in assay [5] were 7% and 17%, respectively.

Turning to `c1ccc(-c2nnc3c4c(c(OCc5ncc[nH]5)nn23)C2CCC4CC2)cc1`, the Ki amounted to 18 nM in assay [1], 53 nM in assay [2], 6.7 nM in assay [3] and 0.87 nM in assay [6]. The Efficacy in assay [4] is 29%; in assay [5], 35%.

Take `c1ccc(-c2nnc3c4c(c(OCc5cscn5)nn23)C2CCC4CC2)cc1`: the inhibition constant Ki amounted to 21 nM in assay [1], 68 nM in assay [2], 10 nM in assay [3] and 1.2 nM in assay [6]. The Efficacy in assay [4] and in assay [5] was 33% each time.

As to `c1ccc(Cn2ccnc2COc2nn3c(-c4ccccc4)nnc3c3c2C2CCC3CC2)cc1`, the Ki in assay [1] amounted to 1.7 nM; in assay [2] it was 0.81 nM; in assay [3], 2 nM; in assay [6], 0.21 nM. Also, the values for the Efficacy in assay [4] and in assay [5] were 100% and 73%, respectively.

Turning to `c1ccc(-c2nnc3c4c(c(OCc5ccncc5)nn23)C2CCC4CC2)cc1`, the Ki in assay [1] was determined as 82 nM; in assay [2] it was 140 nM; in assay [3], 13 nM; in assay [6], 4.7 nM. Moreover, the figures for the Efficacy in assay [4] and in assay [5] were 17% and 38%, respectively.

In the case of `COc1ccc(-c2nnc3c4c(c(OCc5ccccn5)nn23)C2CCC4CC2)cc1`, the Ki in assay [1] was 74 nM; in assay [2], 230 nM; in assay [3], 52 nM; in assay [6], 4.2 nM. Further, the Efficacy turned out to be 33% in assay [4] and 14% in assay [5].

As for `CCCc1cccnc1COc1nn2c(-c3ccccc3)nnc2c2c1C1CCC2CC1`, the Ki in assay [1] worked out at 9.9 nM; in assay [2] it was 3.5 nM; in assay [3], 2.4 nM; in assay [6], 3.1 nM. Moreover, the Efficacy was determined as 52% in assay [4] and 62% in assay [5].

As for `Cc1ccc(COc2nn3c(-c4ccccc4)nnc3c3c2C2CCC3CC2)nc1`, the Ki in assay [1] amounted to 17 nM; in assay [2], 56 nM; in assay [3] it was 15 nM; in assay [6] it was 1.2 nM. The results for the Efficacy in assay [4] and in assay [5] were 74% and 100%, respectively.

In the case of `CCn1ccnc1COc1nn2c(-c3ccccc3)nnc2c2c1C1CCC2CC1`, the Ki in assay [1] stood at 2.3 nM; in assay [2] it was 3.3 nM; in assay [3] it was 1 nM; in assay [6] it was 0.29 nM. The Efficacy was found to be 23% in assay [4] and 26% in assay [5].

For `CCCn1ncnc1COc1nn2c(-c3ccccc3)nnc2c2c1C1CCC2CC1`, the inhibition constant Ki was 2.5 nM in assay [1], 0.9 nM in assay [2], 1.4 nM in assay [3] and 0.19 nM in assay [6]. The Efficacy in assay [4] was found to be 78%; in assay [5] it was 41%.

For `Cn1ccnc1COc1nn2c(-c3ccccc3)nnc2c2c1C1CCC2CC1`, the Ki in assay [1] turned out to be 7.1 nM; in assay [2] it was 19 nM; in assay [3] it was 4.3 nM; in assay [6], 0.45 nM. In addition, the Efficacy in assay [4] and in assay [5] was 24% throughout.

As for `c1ccc(-c2nnc3c4c(c(OCc5nccc6ccccc56)nn23)C2CCC4CC2)cc1`, the Ki in assay [1] amounted to 7.5 nM; in assay [2] it was 29 nM; in assay [3], 4.5 nM; in assay [6] it was 0.69 nM. In addition, the Efficacy stood at 14% in assay [4] and 45% in assay [5].

Regarding `Cc1cnc(COc2nn3c(-c4ccccc4)nnc3c3c2C2CCC3CC2)c(C)c1`, the inhibition constant (Ki) in assay [1] is 3.4 nM; in assay [2], 3.4 nM; in assay [3] it was 0.71 nM; in assay [6] it was 0.2 nM. Also, the Efficacy is -2% in assay [4] and 34% in assay [5].

Turning to `c1ccc(-c2nnc3c4c(c(OCc5nccs5)nn23)C2CCC4CC2)cc1`, the Ki in assay [1] turned out to be 35 nM; in assay [2] it was 100 nM; in assay [3] it was 18 nM; in assay [6] it was 2.7 nM. The Efficacy in assay [4] came to 27%; in assay [5], 84%.

Consider `N#Cc1cccnc1COc1nn2c(-c3ccccc3)nnc2c2c1C1CCC2CC1`, for which the Ki in assay [1] is 5.9 nM; in assay [2], 13 nM; in assay [3] it was 1.7 nM; in assay [6] it was 0.54 nM. In addition, in assay [4], the Efficacy turned out to be 17%.
